Source: PubChem
In the library only some 2.9% were active in any assay of this set; here they are far more common.
H9c2 TAG inh – triacylglycerol accumulation inhibition. H9c2 cells, Nile Red lipid (TAG) fluorescence; cells loaded with 200 µM oleic acid. inhibition, % at 12.5 µM. actives 0.66% (n = 230,000). AID 651582;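 active means pattern-corrected inhibition of lipid staining of at least 50% with the nuclear-stain viability signal not falling by more than 50%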;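 further: 0% = DMSO wells and 100% = triacsin C control wells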
GalR3 antagonist – blocks the human galanin receptor 3; O60755; HEK293 GalR3-CNG cAMP membrane potential fluorescence; galR3 body fused to GalR1 C-terminus; inhibition, % at 3 µM; actives 0.44% (n = 360,000);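 active means inhibition above the screen-wide average plus 3 SD, cut at about 13% in these data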;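 further: forskolin and galanin both at EC90 stimulate the cells; cAMP rise reported by CNG channel membrane potential dye signal; 0% = forskolin plus galanin with DMSO and 100% = forskolin alone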
Target sequence (O60755 1-299 limits assumed): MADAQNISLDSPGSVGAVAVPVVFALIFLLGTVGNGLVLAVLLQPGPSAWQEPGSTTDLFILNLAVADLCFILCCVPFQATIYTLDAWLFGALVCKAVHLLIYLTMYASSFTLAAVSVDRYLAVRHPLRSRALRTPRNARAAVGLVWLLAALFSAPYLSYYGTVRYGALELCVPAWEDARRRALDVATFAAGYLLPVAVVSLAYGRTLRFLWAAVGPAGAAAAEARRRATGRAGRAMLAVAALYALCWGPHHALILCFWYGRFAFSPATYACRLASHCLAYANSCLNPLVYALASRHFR
MC4R antag cAMP – blocks human MC4R cAMP signaling; MC4R-expressing cells, MTII-stimulated cAMP, LANCE TR-FRET; actives 0.48% (n = 360,000); inhibition, % at 6.5 µM; AID 540295; P32245;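 active means inhibition above its plate's cutoff, the mean of tested wells on that plate plus 3 SD, cut at about 29% in these data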;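 further: 0% = Melanotan II alone and 100% = Melanotan II plus saturating MCL0020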
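Material: human MC4R-expressing U2OS cells. Probe or stimulus: Melanotan II challenge. Dosing: 6.5 µM single dose. Times: 30-min compound, 1-h challenge, 1-h detection, room temperature. Technique: TR-FRET with Eu-cAMP and labeled anti-cAMP, 671 nm. Replication: singlicate.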
Calb FLC – affects C. albicans growth with fluconazole; actives 0.57% (n = 300,000); growth inhibition, % (concentration not given with the values); C. albicans CaCi-2 + fluconazole, Alamar Blue growth, 48 h;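 active means growth inhibition above about 58% in most replicates, limit read from the data, passing the limit was not always enough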;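 further: all wells also contain fluconazole at 8 µg/ml as a sub-toxic cotreatment; 0% = median of DMSO wells and 100% = median of geldanamycin control wells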
Efflux pump mplx – antifungal efflux pump inhibition, Nile Red retention | S. cerevisiae Candida pump triplex | inhibition, % at 10 µM | actives 0.44% (n = 330,000) | AID 485275;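 active means plate passing quality check with inhibition over a set limit, or well fluorescence over plate mean plus 4 SD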;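 further: Nile Red retained in pooled yeast measured as flow cytometry median fluorescence; 0% = buffer negative control and 100% = Enniatin B positive control; higher means more Nile Red kept so more efflux inhibition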
MC4R ag barr – human MC4R agonism via beta-arrestin; U2OS MC4R beta-arrestin complementation, luminescence; percent of melanotan II response, DMSO zero; actives 0.98% (n = 360,000); P32245; AID 540308; activation, % at 8.9 µM;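 active means activation above a per-plate cutoff, the mean activation of sample wells on that plate plus 3 SD, cut at about 8% in these data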
An asterisk follows results filed as active; . = no result given.

SMILES	H9c2 TAG inh	GalR3 antagonist	MC4R antag cAMP	Calb FLC	Efflux pump mplx	MC4R ag barr
Cc1cccn2cc(-c3ccc(NC(=O)Cc4ccccc4)cc3)nc12	-10.2	.	3.5	-5.7	-0.1	9.3*
CCCCCOC(=O)Cn1c(=O)oc2ccccc21	-4.4	.	21.3	0.3	-0.1	1.3
Oc1c(CNc2ccccc2)cc(COCc2ccccc2)c2cccnc12	6.3	-8.7	1.8	.	0.4	0.4
CCCCCCCN(C(=O)CCl)c1cccc(C)c1	.	-1.8	3.6	-13.4	0.0	9.0*
COc1ccc(C(CC(=O)O)c2ccc3c(c2)OCO3)cc1 (configuration not stated)	.	-7.7	6.0	8.2	0.0	-1.6
CC12CCC(C(=O)NNc3ccc([N+](=O)[O-])cc3)(CC1=O)C2(C)C (configuration not stated)	-6.7	-2.6	-7.1	120.7*	0.1	0.9
Cc1cccnc1C(c1ccc(F)cc1)N(C)C(=O)C1CCN(CCCOc2ccc(F)cc2)CC1 (configuration not stated)	6.6	-8.1	-1.8	.	.	-0.6
COc1cc(/C=C2/C(=N)N3C=CSC3=NC2=O)ccc1OCCOc1ccc(NC(C)=O)cc1	.	-6.7	7.3	3.2	0.1	0.6
CC(C)(C)c1cc(C(=O)NNc2ccc(OC(F)(F)F)cc2)n(Cc2ccccc2)n1	12.7	-2.8	8.0	80.6*	0.5	-0.1
Cc1nc2ccc(C(=O)N3c4ccccc4CC3C)cc2s1 (configuration not stated)	5.3	-7.0	-5.2	116.2*	0.1	-3.1
Cc1cccc(C)c1NC(=O)Nc1nnc([C@H]2C[C@H](O)[C@@H](CO)O2)s1	6.2	-4.3	7.6	.	.	-1.2
Cc1cc(C(=O)N/N=C/c2cc(Cl)cc([N+](=O)[O-])c2O)c2ccccc2n1	.	-0.2	6.1	79.2*	0.4	-0.8
COC(=O)c1c[nH]n2c(=O)c(Cc3ccc(F)cc3Cl)c(C)nc12	.	-7.7	6.2	96.7*	0.1	-2.6
O=C(Nc1ccccc1OC(F)F)c1ccc(N2CCCC2=O)cc1	6.8	-5.2	5.2	.	.	-0.8
Cc1cc(NC(=O)c2c(F)cccc2Cl)n(-c2nc3ccccc3[nH]2)n1	34.2	-2.7	-23.8	108.9*	0.0	-1.9
NC(=O)C1=C(N=C2CCCCC2)CCCC1	-15.0	-6.7	1.5	.	.	-0.9
COc1ccc(CNCCC(c2ccccc2)c2ccc3c(c2)OCO3)cc1 (configuration not stated)	.	-11.2	-0.3	22.3	0.0	9.1*
COC(=O)[C@]12C[C@H](CC(=O)N3CCN(C(=O)c4ccco4)CC3)C(=O)N(Cc3ccccc3)C1=C[C@H](C(C)(C)C)O[C@@H]2C	.	-6.3	.	.	.	.
COC(=O)c1cc2c(c3c4cc(OC)ccc4n(S(=O)(=O)c4ccc(C)cc4)c13)C(=O)N(C)C2	.	-5.8	.	.	.	.
[O-][n+]1cccc2c(Br)cc(Br)c(O)c21	.	-2.1	-5.7	109.1*	0.2	-4.3
Cc1c(/C=N/N=C2\CCC3C4CCc5cc(O)ccc5C4CCC23C)cnn1C (configuration not stated)	.	4.8	6.8	-3.0	0.0	2.2
Cc1c(O)ccc(/C=N/Nc2nc(-c3cccnc3)nc3ccccc23)c1O	68.8*	-2.8	18.9	0.1	0.0	5.0
C[C@H](CO)N1C[C@H](C)[C@H](CN(C)Cc2cncnc2)Oc2cc(Br)ccc2S1(=O)=O	-4.5	-4.8	4.5	.	.	-0.5
Cc1ccc2nc(NCc3ccccc3)[nH]c2c1	60.1*	-1.8	-21.2	-8.0	0.2	-3.2
O=C(CCCN1C(=O)S/C(=C\c2ccccc2)C1=O)NNC(=O)c1ccccc1O	-14.4	-2.2	2.4	-28.1	-0.2	8.4*
COc1ccccc1-c1cn(CC[C@@H]2CC[C@H](NC(=O)C3CCC3)[C@@H](CO)O2)nn1	.	-0.8	.	.	.	.
Cc1cc(C)c(N2C(=O)CC(Sc3ccccc3N)C2=O)c(C)c1 (configuration not stated)	12.9	-3.0	9.6	.	.	0.5
CCCn1cc(NC(=O)c2cc(-c3ccccc3)on2)cn1	.	-11.7	0.9	-0.6	-0.1	2.9
Cc1cc(Nc2cccc(Cl)c2Cl)n2ncnc2n1	.	-11.5	3.5	116.1*	0.0	1.0
